# Compound activity: PubChem, Sanford-Burnham Center for Chemical Genomics
# SENP6 inh = blocks the human protease SENP6; Recombinant SENP6 catalytic domain, aminoluciferin luminescence; 330,000 compounds, 1.8% hits; inhibition, % at 10 µM; AID 2599; Q9GZR1;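 active = inhibition above about 50% at the single tested dose, limit read from the data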;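 note: plate controls were DMSO wells with enzyme for no effect and DMSO wells lacking enzyme for full effect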
# SENP8 block-1 = SENP8 protease inhibition; Q96LD8; 330,000 compounds, 1.2% hits; AID 2540; purified SENP8, Z-RLRGG-aminoluciferin cleavage, luminescence; inhibition, % at 10 µM; in the data active = inhibition above about 50%
# Target sequence (Q96LD8 whole entry, looked up): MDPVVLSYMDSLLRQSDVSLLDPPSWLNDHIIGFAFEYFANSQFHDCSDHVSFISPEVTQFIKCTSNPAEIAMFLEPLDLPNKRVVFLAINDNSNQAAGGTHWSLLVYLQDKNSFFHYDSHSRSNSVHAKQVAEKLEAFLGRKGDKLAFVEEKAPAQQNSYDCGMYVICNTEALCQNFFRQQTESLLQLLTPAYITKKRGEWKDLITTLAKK
# SENP7 block = SENP7 protease inhibition; Q9BQF6; recombinant SENP7, Z-RLRGG-aminoluciferin luminescence, 40 min; inhibition, % at 5 µM; 330,000 compounds, 1.5% hits; AID 434973;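 active = inhibition above about 50% at the single test dose, limit read from the data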;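 note: plate controls were DMSO with enzyme for no effect and no enzyme buffer wells for full effect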
# SENP8 block-2 = blocks human SENP8 cleavage of Nedd8 substrate; AID 602440; recombinant SENP8, Nedd8 substrate fluorescence; inhibition, % at 20 µM; 360,000 compounds, 0.64% hits; Q96LD8; in the data active = inhibition mostly above about 40%, no sharp cut-off; inactive = mostly below about 27%
# Apaf-1 inh = human Apaf-1 inhibition | O14727 | reconstituted apoptosome caspase-3 activity, DEVD-Rh110 fluorescence | inhibition, % at 20 µM | 330,000 compounds, 0.71% hits | AID 489030; active = inhibition of at least 40% at 20 µM;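 note: plate controls were DMSO wells for no effect and DEVD-CHO caspase inhibitor wells for full effect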
#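 Material: reconstituted apoptosome with Apaf-1, cytochrome c, caspase-9, procaspase-3, dATP / Buffer or medium: pH 7.5 Hepes buffer with CHAPS, BSA, DTT / Also added: cytochrome c with DEVD-Rh110 / Schedule: compound with Apaf-1, dATP, procaspase-3 30 min, then 50 min reaction, room temperature / Technique: rhodamine 110 fluorescence at Ex 480/Em 540 nm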
# UBC13 inh = blocks human UBC13 polyubiquitin chain formation; 330,000 compounds, 0.47% hits; P61088; TR-FRET; inhibition, % at 20 µM; in the data active = inhibition above about 45%, passing the limit was not always enough
# Target sequence (P61088 whole entry, looked up): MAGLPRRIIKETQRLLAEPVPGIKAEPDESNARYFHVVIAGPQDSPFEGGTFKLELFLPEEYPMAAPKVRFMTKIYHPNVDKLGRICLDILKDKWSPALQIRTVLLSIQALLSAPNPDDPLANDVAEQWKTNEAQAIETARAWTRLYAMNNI
# SENP8 confirm = human SENP8 inhibition, confirmed. shares compounds with SENP7 block. Recombinant SENP8, Z-RLRGG-aminoluciferin luminescence, 60 min. inhibition, % at 12.5 µM. 6,200 compounds, 40% hits;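 active = mean inhibition across replicates above about 50%, limit read from the data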
# SENP6 conf = confirmation of human SENP6 protease inhibitors; recombinant SENP6, Z-RLRGG-aminoluciferin luminescence; inhibition, % at 12.5 µM; 6,200 compounds, 58% hits; shares compounds with SENP7 block
# SENP7 conf = human SENP7 inhibition, confirmed; shares compounds with SENP7 block; 6,200 compounds, 69% hits; recombinant SENP7, Z-RLRGG-aminoluciferin luminescence, 40 min; inhibition, % at 12.5 µM
# Casp3 SENP sel = caspase-3 inhibition (SENP selectivity assay). shares compounds with SENP7 block. purified caspase-3, Z-DEVD-aminoluciferin luminescence, 60 min. inhibition, % at 12.5 µM. 6,200 compounds, 60% hits. AID 488918;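 active = mean inhibition above about 50%, limit read from the data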;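 note: plate controls were enzyme with DMSO for no effect and wells without caspase-3 for full effect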
# Target sequence (P42574 28-227 limits assumed): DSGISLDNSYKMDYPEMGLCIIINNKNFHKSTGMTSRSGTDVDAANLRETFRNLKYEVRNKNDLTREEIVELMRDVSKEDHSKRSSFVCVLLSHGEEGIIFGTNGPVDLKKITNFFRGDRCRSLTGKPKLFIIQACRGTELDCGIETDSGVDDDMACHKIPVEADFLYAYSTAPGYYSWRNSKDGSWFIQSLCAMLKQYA
# SENP luc ctr = counter-screen for SENP inhibitors: luminescence interference; shares compounds with SENP7 block; Pre-incubated SENP8/Z-RLRGG-aminoluciferin, luciferase luminescence interference; inhibition, % at 12.5 µM; 6,200 compounds, 39% hits;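 active = mean inhibition above about 50% when retested at one dose, limit read from the data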;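 note: plate controls were DMSO wells with completed reaction for no effect and substrate without enzyme for full effect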
# An asterisk follows results filed as active; i = inactive; / = not tested or not shown. Most compounds without a hit are left out; they make up all but 3.1% or so of the library.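 Rule for the calls, unless noted: active = mean inhibition above about 50% in the one-dose retest (limit read from the data); inactive = the rest.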
SMILES,SENP6 inh,SENP8 block-1,SENP7 block,SENP8 block-2,Apaf-1 inh,UBC13 inh,SENP8 confirm,SENP6 conf,SENP7 conf,Casp3 SENP sel,SENP luc ctr
COc1cccc(C(=O)Nc2sc3c(c2C(=O)O)CCCC3)c1,89*,84*,22,-124,3,1,36,74*,68*,79*,10
O=C(COC(=O)c1cccnc1Cl)c1ccccc1,78*,23,65*,1,8,-3,56*,53*,87*,86*,71*
Cc1ccc(C(=O)Nc2ncc(C)s2)s1,61*,45,57*,-9,3,-16,54*,55*,86*,80*,32
O=C(c1ccc2c3n(nc2c1)-c1ccccc1CO3)N1CCCCC1,97*,91*,95*,-8,1,-10,97*,98*,101*,97*,96*
CC(=O)Nc1ccc(-c2ccnc3c2CC(C(=O)NCc2ccccc2)O3)cc1 (stereo not drawn),/,/,/,-15,/,/,/,/,/,/,/
CS(=O)(=O)N1CCN(c2ccc(NC(=O)c3ccc(-c4ccc(Cl)cc4)o3)cc2)CC1,1,1,5,7,-24,14,/,/,/,/,/
O=C1c2ccccc2C(=O)N1OCc1cccc(Cl)c1,-6,-10,-4,27,5,8,/,/,/,/,/
Cc1nc2ccc(-c3nc4cc(N)ccc4o3)cc2[nH]1,46,54*,77*,-276,0,-3,2,78*,96*,90*,58*
Clc1ccc(CN=C2Nc3ccccc3CS2)cc1,69*,44,60*,11,8,10,66*,68*,87*,48,80*
Cc1[nH]nc(Nc2ccc(C(C)C)cc2)c1[N+](=O)[O-],51*,39,16,15,0,-3,42,39,77*,25,13
CCOC(=O)c1sc(NC(=O)c2ccc(S(=O)(=O)N(C)C)cc2)nc1C,-10,-25,23,-41,-4,4,/,/,/,/,/
N#CC1=C2C=Cc3ccccc3N2CCCC1=O,52*,14,49,-18,0,-2,36,36,76*,68*,9
CNc1cncc(-c2cccc(C(=O)NCCN(C)C)c2)n1,/,/,/,i,/,/,/,/,/,/,/
N/C(=N\OC(=O)c1ccc(Cl)cc1)c1ccc(Cl)cc1,9,-13,54*,9,-9,-2,9,7,13,6,-2
CCCCc1ccc(-c2ccc(Br)cc2)nc1,68*,58*,10,14,-9,4,30,34,51*,46,40
O=C1NC(c2cc(Cl)cc([N+](=O)[O-])c2O)Nc2ccccc21 (stereo not drawn),87*,69*,17,18,0,-54,9,25,15,27,33
CCC1CSC(Nc2ccc(C(=O)/C=C/c3cccc(C)c3)cc2)=N1 (stereo not drawn),54*,-1,4,-109,19,-1,-15,-15,-22,-5,0
C[C@@H]1CN([C@@H](C)CO)C(=O)CCCn2nncc2CO[C@H]1CN(C)C(=O)c1ccncc1,/,/,/,4,/,/,/,/,/,/,/
CC1(C)Cc2c(sc(NC(=O)Nc3ccccc3)c2C(N)=O)CO1,68*,56*,53*,-84,18,8,-3,52*,80*,52*,33
CCOC(=O)Nc1ccc2nc(N3CCCCCC3)sc2c1,58*,25,33,13,7,8,31,30,69*,23,22
O=C1NC[C@H](CC2CCCCC2)N(CCC23CC4CC(CC(C4)C2)C3)C1=O,/,/,/,7,/,/,/,/,/,/,/
COc1ccc(C(=O)Nc2nnc(SCC(=O)NCc3ccco3)s2)c(OC)c1,57*,20,52*,-67,-3,12,-6,32,68*,59*,-1
O=C(Nc1ccccc1)N1CC=C(c2ccccc2)CC1,18,1,4,/,3,-7,/,/,/,/,/
CN(Cc1cn(Cc2cccc(C(F)(F)F)c2)nn1)C1CN(Cc2cn(Cc3cccc(C(F)(F)F)c3)nn2)S(=O)(=O)C1 (stereo not drawn),/,/,/,15,/,/,/,/,/,/,/
COc1ccc2c(c1OC)C(=O)OC2,-2,4,0,6,-10,5,/,/,/,/,/
SMILES,SENP6 inh,SENP8 block-1,SENP7 block,SENP8 block-2,Apaf-1 inh,UBC13 inh,SENP8 confirm,SENP6 conf,SENP7 conf,Casp3 SENP sel,SENP luc ctr
Nc1c(C(=O)Nc2ccc3c(c2)OCCO3)nnn1Cc1cccc(Br)c1,68*,46,58*,5,12,3,34,16,85*,31,66*
COc1ccc(C2=C(Nc3ccccc3)c3ccccc3C2=O)cc1,-2,-3,4,22,-1,-52,/,/,/,/,/
CC(=O)NC1Sc2ccccc2N=C1c1ccccc1 (stereo not drawn),89*,84*,85*,-70,10,-4,-2,69*,97*,66*,31
COc1cc(O)c2c(c1)OC(C)(C)CC2=O,-5,2,-6,26,-1,9,/,/,/,/,/
CCOc1ccc(N=C(C)C2=C(O)c3ccccc3C2=O)cc1,85*,78*,84*,30,-11,8,29,32,46,31,12
COc1ccc2[nH]c(=O)cc(C(=O)O)c2c1,-8,4,-2,-434,-13,2,/,/,/,/,/
Cc1ccccc1C(=O)Nc1ccc2c(c1)OCCO2,63*,55*,69*,17,-11,-4,53*,52*,84*,85*,67*
O=C(Nc1nnc([C@H]2C[C@H](O)[C@@H](CO)O2)s1)NC1CCCCC1,/,/,/,5,/,/,/,/,/,/,/
Nc1nc(-c2nc3ccccc3[nH]2)cs1,52*,6,28,-30,0,-17,46,42,72*,78*,58*
O=C(Nc1cccc(Br)c1)c1cc2ccccc2o1,94*,89*,-11,7,-2,3,94*,94*,101*,82*,88*
COc1ccc(OC)c(CN2C(=O)CN(S(C)(=O)=O)CC2(C)C(=O)Nc2c(C)cccc2C)c1 (stereo not drawn),/,/,/,2,/,/,/,/,/,/,/
COc1ccc2oc(=O)c(C(=O)Nc3ccccc3O)cc2c1,77*,75*,95*,32,-5,-9,61*,78*,94*,74*,21
CN(C(=O)COC(=O)c1cc([N+](=O)[O-])ccc1N1CCCC1)C1CCS(=O)(=O)C1 (stereo not drawn),-19,-4,-22,13,5,-17,/,/,/,/,/
